# From PubChem
# beta cell repl: induces beta-cell replication in MIN6 cells; proliferation, % at 10 µM; 0.29% of 330,000 active; MIN6 cells proliferation, ATPlite luminescence, 48 h; cells starved in 0.2% serum; 100% = growth in 10% serum;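 active means compounds whose signal lies at least 3.5 SD above the mean of all wells on their plate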;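 further: 0% = DMSO-treated cells in low-serum medium and 100% = 10% serum control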
# CRFR2-BP antag: antagonists of CRF-binding protein/CRF-R2 receptor complex. HEK293 CRF-R2/CRF-BP, CRF-induced calcium fluorescence. inhibition, % at 11.8 µM. 0.59% of 350,000 active. AID 588475;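 active means inhibition of the ligand-induced calcium signal above about 50% at the single tested concentration, limit read from the data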
# hiPSC survival: hiPSC single-cell survival enhancement; ATPlite luminescence; 100% = ROCK inhibitor wells, 0% = DMSO; survival enhancement, % at 20 µM; 0.044% of 360,000 active; in the data active means survival enhancement above about 18%;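 further: cells exposed to compounds for 16 hours before the ATP read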
# UCH37 DUB inh: human UCH37 deubiquitinating enzyme inhibition; Q9Y5K5; purified proteasome/UCH37, Ub-AMC cleavage fluorescence; inhibition, % (concentration not given with the values); 0.33% of 330,000 active; AID 588478;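 active means mean inhibition over replicate wells above about 20%, limit read from the data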;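 further: 0% = compound-free wells with enzyme and 100% = wells lacking proteasome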
# Target sequence (Q9Y5K5 whole entry, looked up): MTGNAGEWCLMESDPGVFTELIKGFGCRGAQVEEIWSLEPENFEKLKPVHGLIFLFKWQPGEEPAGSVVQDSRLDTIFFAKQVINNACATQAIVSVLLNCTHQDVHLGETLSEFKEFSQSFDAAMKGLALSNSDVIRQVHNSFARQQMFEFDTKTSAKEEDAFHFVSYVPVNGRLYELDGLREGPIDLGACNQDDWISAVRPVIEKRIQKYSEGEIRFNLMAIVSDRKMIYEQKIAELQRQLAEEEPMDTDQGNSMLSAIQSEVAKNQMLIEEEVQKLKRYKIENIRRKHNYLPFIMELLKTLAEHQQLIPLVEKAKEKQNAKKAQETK
#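 Test system – human UCH37 enzyme supplied as purified proteasome complex · Incubation – 30 min preincubation with enzyme, 25 min cleavage at room temperature · Detection – AMC fluorescence from Ub-AMC cleavage, excitation 355 nm, emission 460 nm · Benchmarks – no-proteasome wells (full inhibition) and compound-free wells (no inhibition)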
# CRFBP-R2 agonist: CRF-BP/CRF-R2 complex agonism; HEK293 CRF-R2/CRF-BP, calcium dye fluorescence (FLIPR); percent of saturating CRF peptide response; activation, % at 13.2 µM; 0.46% of 350,000 active; AID 588473;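 active means activation of at least 50%, plus an integration ratio under a set limit after plate pattern correction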;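 further: plate controls were neutral control wells without compound for no effect and CRF at EC100 for full effect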
# H9c2 protect: modulators protecting cardiomyocytes from myocardial damage. 0.63% of 360,000 active. protection from H2O2 cell death, % at 20 µM. H9c2 cardiomyocytes, H2O2 injury protection, ATPLite, 2 h. AID 588492;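 active means compounds giving at least 50% protection of heart cells from peroxide-induced death in the single-dose screen, raw or plate-pattern-corrected value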;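 further: 0% = DMSO wells with peroxide and 100% = DMSO wells without peroxide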
# * marks the source's active call; other numbers are inactive results; · = no result shown. Most compounds without a hit are left out; they make up all but 2.1% or so of the library.
SMILES,beta cell repl,CRFR2-BP antag,hiPSC survival,UCH37 DUB inh,CRFBP-R2 agonist,H9c2 protect
COC(=O)/C(=C(O)\C=C\c1ccccc1[N+](=O)[O-])c1nc2ccccc2[nH]1,0,-12,0,0,0,68*
CCOC(=O)c1c(NC(=O)C(=O)N/N=C/c2ccc(O)c(OC)c2)sc2c1CCCCC2,3,55*,0,·,-2,53*
CCOC(=O)c1cc(C#N)c(SCC(N)=O)[nH]c1=O,0,1,0,-54,10,-1
CCN1C(=c2sc(=C3C(=O)N(c4ccccc4)N=C3C)n(CC)c2=O)C=Cc2ccccc21,·,·,·,4,·,·
CCOC(=O)c1cc(C#N)c(SCC(=O)c2cc(C#N)c(SC)nc2C)[nH]c1=O,0,-3,-1,-14,6,76*
COc1ccc(C=NNC(=O)Cc2ccc(Cl)cc2)cc1OC,·,·,·,35*,·,·
O=C(O)C1CC(=O)N(CCOc2ccccc2)C1 (stereo unspecified),0,63*,-1,0,8,-12
Cc1cc(NC(=O)CN2CCN(S(=O)(=O)c3ccc4ccccc4c3)CC2)no1,-1,50*,-3,0,3,2
O=c1c(=Cc2ccccc2)sc2nnc(-c3cccs3)n12,·,·,·,3,·,·
CC(N=Cc1cccc(O)c1O)c1ccccc1 (stereo unspecified),-4,-1,-1,4,1,59*
O=C(O)CN1C(c2ccccc2O)Nc2ccc(Br)cc2C1c1ccccc1 (stereo unspecified),3,63*,1,2,-2,7
Cc1ccc(N=Cc2sc(O)c3ccccc23)c(C)c1,0,-58,1,1,21,-2
O=C(NNC(=S)NC(=O)C12CC3CC(CC(C3)C1)C2)c1ccncc1,-2,-84,0,6,139*,24
O=C(Nc1ccccc1)Nc1cc(Cl)cc(Cl)c1,-7,39,0,·,18,-21
COc1cc(/C=C(\C#N)C(=O)c2ccc(O)c(O)c2)cc(I)c1O,-4,-215,0,12,188*,62*
CCOc1cc(-c2cc(-c3ccc(N)cc3)nc(N)c2C#N)ccc1O,-4,10,2,-319,-2,116*
O=C(NN=Cc1ccc(C(F)(F)F)cc1)c1ccc(O)cc1,·,·,·,5,·,·
C=C[C@@]1(C)CC(=O)[C@]2(O)[C@@]3(C)[C@@H](O)CCC(C)(C)[C@@H]3[C@H](OC(C)=O)[C@H](O)[C@@]2(C)O1,6,-17,-1,1,3,9
O=C(C1CCN(C2CCN(CC3CC=CCC3)CC2)CC1)N1CCOCC1 (stereo unspecified),-1,86*,-1,0,1,12
CCOc1cc(C=N/N=C2/NC(=O)C(CC(=O)O)S2)ccc1OCc1ccc(Cl)cc1 (stereo unspecified),·,·,·,6,·,·
O=C(NN=Cc1cn[nH]c1-c1ccccc1)c1cccnc1,·,·,·,1,·,·
COc1ccc(OC)c(N(CC(=O)Nc2cccnc2)S(=O)(=O)c2ccc(OC)c(OC)c2)c1,-2,-20,0,1,1,50*
CNC(=O)/C(C#N)=C/c1c(N(Cc2ccccc2)Cc2ccccc2)nc2ccccn2c1=O,0,-8,-1,1,1,56*
Cc1ccc2oc(=O)c(/C=C(\O)c3ccco3)nc2c1,-2,-54,-1,·,147*,3
O=C(Nc1nc2ccc(S(=O)(=O)N3CCCC3)cc2s1)c1ccccn1,-5,65*,-1,0,3,33
SMILES,beta cell repl,CRFR2-BP antag,hiPSC survival,UCH37 DUB inh,CRFBP-R2 agonist,H9c2 protect
CCOc1cc(/C=N\NC(=O)c2ccc(C)nc2)cc([N+](=O)[O-])c1O,3,16,-1,·,-2,-1
Cc1cc(C(=O)CN2C(=O)NC3(CCCC3)C2=O)c(C)n1-c1ccc2c(c1)OCO2,1,35,1,1,1,14
c1ccc(-c2nnc(-c3ccccn3)c(-c3ccccn3)n2)nc1,-2,-3,0,5,1,-1
CC(=O)NC(C)c1cc(Cl)c2cccnc2c1O (stereo unspecified),-7,7,-1,4,-2,58*
CCC(C)c1ccc(NC(=S)Nc2ccc(OC)cc2)cc1 (stereo unspecified),-6,133*,-4,3,1,-11
COC(=O)c1cc2nc(-c3ccc(C)cc3)cc(C(F)(F)F)n2n1,-4,-11,2,-8,0,5
COc1c(Cl)cc(-c2noc(C)c2C(=O)NCc2ccc3c(c2)OCO3)cc1Cl,1,-37,2,4,71*,0
COc1ccc(C=NNC(=O)c2ccc3nc[nH]c3c2)c(OC)c1OC,·,·,·,5,·,·
COc1ccc(C(=O)N2CCOC2CNC(=O)C(=O)NCc2ccc(F)cc2)cc1 (stereo unspecified),-5,3,0,·,1,0
O=C(NC(O)C(=O)c1cccs1)c1cccnc1 (stereo unspecified),-3,-28,-2,1,0,83*
CN(C(=O)C12CC3CC(CC(C3)C1)C2)C1(C)CCS(=O)(=O)C1 (stereo unspecified),-3,11,0,30*,-3,8
COCc1cc(C=NNC(=O)c2ccc(Cl)cc2)ccc1OC,·,·,·,6,·,·
CN(C)c1nc(NCc2ccccc2)nc(SCC(=O)Nc2ccccc2Cl)n1,-2,58*,4,1,0,-7
O=C(N/N=C/c1ccc(O)c(O)c1)c1ccc(CSc2cccc3cccnc23)cc1,-4,77*,-2,·,-1,88*
COc1cc(C=NNC(=O)/C(=C/c2ccccc2)CCO)ccc1O,·,·,·,4,·,·
O=C(/C=C/c1ccco1)Nc1nc(-c2ccccc2)cs1,-4,-15,-1,-3,0,2
O=C(O)COc1ccc(C=NNC(=O)Cc2ccc(Cl)cc2)cc1,·,·,·,4,·,·
Cc1noc(/C=C/c2ccc(-c3ccccc3Cl)o2)c1[N+](=O)[O-],-2,-170,2,-4,205*,-6
COc1ccc(NC(=O)CCCCC(=O)Nc2ccc(OC)cc2OC)c(OC)c1,3,59*,0,3,2,-3
N#CC(=C(O)COC(=O)CCc1ccc(S(=O)(=O)N2CCOCC2)cc1)c1nc2ccccc2[nH]1,·,·,·,-9,·,·
O=C(c1ccccc1)c1ccc(O)cc1O,4,-44,0,10,61*,-9
CN(CCCS(=O)(=O)[O-])c1ccc(/C=C/c2ccc3ccccc3[n+]2C)cc1,-5,-1,1,3,-1,-11
NC(=O)c1ccc(C2SCC(=O)N2CCc2ccccc2)cc1 (stereo unspecified),0,1,0,1,-1,7
Cc1ccc(-n2nc3c(=O)n(CC(=O)NCc4cccs4)nc(C)c3c2C)cc1,-3,64*,1,2,-1,-3
CCCCCCCOC(=O)C[N+](C)(C)CCOC1CC2CCC1(C)C2(C)C (stereo unspecified),·,-158,-2,11,111*,-31
